Laboratory results taken from ChEMBL document CHEMBL1134964, “Heterocyclic benzazole derivatives with antimycobacterial in vitro activity” (2002).
Values after ≈ are worked out from the molar mass of the structure shown.

Assays:
Format in all cases: functional
HeLa = assay: The compound was tested for cytotoxicity against HeLa cells.; details: Homo sapiens
[1] = Ratio of cytotoxicity to minimum inhibitory concentration of Mycobacterium tuberculosis My 331/88 was evaluated
[2] = system: Mycobacterium tuberculosis; assay: In vitro minimum inhibitory concentration the compound for anti-mycobacterial activity was determined against Mycobacterium tuberculosis (My 331/88) by micromethod after 21 days of incubation; details: 504 h
Outline: (§1)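 Micromethod broth MIC. Compounds tested at 500, 250, 125, 32, 16, 8, 4 and 2, plus one intermediate level between 125 and 32. Plates incubated at 37 C and read at 7, 14 and 21 days. MIC is the lowest concentration at which growth of the mycobacteria was inhibited. MIC could not be set where solubility in the test medium was limited.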

Mycobacterium kansasii [3] = assay: In vitro minimum inhibitory concentration of the compound for anti-mycobacterial activity was determined against Mycobacterium kansasii (My 6 509/96) by micromethod after 7 days of incubation; details: 168 h
Mycobacterium kansasii [4] = assay: In vitro inhibition of Mycobacterium Kansasi (My 235/80) growth after 21 days culture.; details: 504 h
Mycobacterium kansasii [5] = assay: In vitro inhibition of Mycobacterium Kansasi (My 6 509/96) growth after 14 days culture.; details: 336 h
Mycobacterium kansasii [6] = assay: In vitro inhibition of Mycobacterium Kansasi (My 235/80) growth after 14 days culture.; details: 336 h
Mycobacterium avium [7] = assay: In vitro inhibition of Mycobacterium Avium growth after 14 days culture.; details: 336 h; outline: as §1
Mycobacterium avium [8] = assay: In vitro inhibition of Mycobacterium Avium (My 330/88) growth after 21 days culture.; details: 504 h; outline: as §1
Mycobacterium kansasii [9] = assay: In vitro inhibition of Mycobacterium Kansasi (My 235/80) growth after 7 days culture.; details: 168 h
Mycobacterium kansasii [10] = assay: In vitro inhibition of Mycobacterium Kansasi (My 6 509/96) growth after 21 days culture.; details: 504 h
Mycobacterium kansasii [11] = assay: In vitro inhibition of Mycobacterium Kansasi (My 6 509/96) growth after 7 days culture.; details: 168 h
[12] = system: Mycobacterium tuberculosis; assay: In vitro inhibition of Mycobacterium Tuberculosis (My 331/88) growth after 14 days culture.; details: 336 h; outline: as §1
[13] = system: Mycobacterium tuberculosis; assay: In vitro inhibition of Mycobacterium Tuberculosis (My 331/88) growth after 21 days culture.; details: 504 h; outline: as §1
Mycobacterium kansasii [14] = assay: In vitro minimum inhibitory concentration the compound for anti-mycobacterial activity was determined against Mycobacterium kansasii (My 6 509/96) by micromethod after 7 days of incubation; details: 168 h
Mycobacterium kansasii [15] = assay: In vitro minimum inhibitory concentration the compound for anti-mycobacterial activity was determined against Mycobacterium kansasii (My 235/80) by micromethod after 14 days of incubation; details: 336 h
Mycobacterium kansasii [16] = assay: In vitro minimum inhibitory concentration the compound for anti-mycobacterial activity was determined against Mycobacterium kansasii (My 235/80) by micromethod after 21 days of incubation; details: 504 h
Mycobacterium kansasii [17] = assay: In vitro minimum inhibitory concentration the compound for anti-mycobacterial activity was determined against Mycobacterium kansasii (My 6 509/96) by micromethod after 14 days of incubation; details: 336 h
Mycobacterium avium [18] = assay: In vitro minimum inhibitory concentration the compound for anti-mycobacterial activity was determined against Mycobacterium avium (My 330/88) by micromethod after 21 days of incubation; details: 504 h; outline: as §1
Mycobacterium kansasii [19] = assay: In vitro minimum inhibitory concentration the compound for anti-mycobacterial activity was determined against Mycobacterium kansasii (My 6 509/96) by micromethod after 21 days of incubation; details: 504 h
Mycobacterium avium [20] = assay: In vitro minimum inhibitory concentration the compound for anti-mycobacterial activity was determined against Mycobacterium avium (My 330/88) by micromethod after 14 days of incubation; details: 336 h; outline: as §1

| SMILES | CC50 (HeLa) [µM] | Safety index [1] | MIC (Mycobacterium kansasii [4]) [µM] | MIC (Mycobacterium kansasii [5]) [µM] | MIC (Mycobacterium kansasii [6]) [µM] | MIC (Mycobacterium avium [7]) [µM] | MIC (Mycobacterium avium [8]) [µM] | MIC (Mycobacterium kansasii [9]) [µM] | MIC (Mycobacterium kansasii [10]) [µM] | MIC (Mycobacterium kansasii [11]) [µM] | MIC [12] [µM] | MIC [13] [µM] | further results |
| --- | --- | --- | --- | --- | --- | --- | --- | --- | --- | --- | --- | --- | --- |
| NC(=S)c1cccc(CSc2nc3ccccc3s2)c1 | 36.7 | 4.6 | 16 (≈ 5.06 µg/mL) | 16 (≈ 5.06 µg/mL) | 16 (≈ 5.06 µg/mL) | 32 (≈ 10.1 µg/mL) | 62 (≈ 19.6 µg/mL) | 8 (≈ 2.53 µg/mL) | 16 (≈ 5.06 µg/mL) |  |  |  | MIC [2]: 16 µM (≈ 5.06 µg/mL); MIC (Mycobacterium kansasii [3]): 8 µM (≈ 2.53 µg/mL) |
| O=[N+]([O-])c1ccc(CSc2nc3ccccc3s2)cc1 |  |  | > 250 | > 32 | > 62 | 32 (≈ 9.68 µg/mL) | > 62 | 32 (≈ 9.68 µg/mL) | > 125 | 32 (≈ 9.68 µg/mL) | > 32 | > 125 |  |
| NC(=S)c1ccc(CSc2nc3ccccc3o2)cc1 | 78.6 | 9.8 | 16 (≈ 4.81 µg/mL) | 16 (≈ 4.81 µg/mL) | 16 (≈ 4.81 µg/mL) | 32 (≈ 9.61 µg/mL) | 32 (≈ 9.61 µg/mL) | 8 (≈ 2.4 µg/mL) | 16 (≈ 4.81 µg/mL) | 8 (≈ 2.4 µg/mL) | 8 (≈ 2.4 µg/mL) | 16 (≈ 4.81 µg/mL) |  |
| O=[N+]([O-])c1ccc(CSc2nc3ccccc3s2)c([N+](=O)[O-])c1 | > 144 | >72 | 16 (≈ 5.56 µg/mL) | 8 (≈ 2.78 µg/mL) | 8 (≈ 2.78 µg/mL) | > 32 | > 32 | 8 (≈ 2.78 µg/mL) | > 32 | 8 (≈ 2.78 µg/mL) | 2 (≈ 0.695 µg/mL) | 4 (≈ 1.39 µg/mL) |  |
| O=[N+]([O-])c1ccc(CSc2nc3ccccc3o2)c([N+](=O)[O-])c1 | 136 | 17 |  | 8 (≈ 2.65 µg/mL) |  | > 16 | > 32 | 4 (≈ 1.33 µg/mL) | 8 (≈ 2.65 µg/mL) |  | 8 (≈ 2.65 µg/mL) | 8 (≈ 2.65 µg/mL) | MIC (Mycobacterium kansasii [14]): 4 µM (≈ 1.33 µg/mL); MIC (Mycobacterium kansasii [15]): 4 µM (≈ 1.33 µg/mL); MIC (Mycobacterium kansasii [16]): 4 µM (≈ 1.33 µg/mL) |
| O=[N+]([O-])c1ccccc1CSc1nc2ccccc2o1 |  |  | > 125 | > 62 | 125 (≈ 35.8 µg/mL) | > 125 | > 125 | 125 (≈ 35.8 µg/mL) | > 62 | 62 (≈ 17.8 µg/mL) | > 250 | > 250 |  |
| c1ccc(CSc2nc3ccccc3o2)cc1 |  |  | 250 (≈ 60.3 µg/mL) | 125 (≈ 30.2 µg/mL) | 250 (≈ 60.3 µg/mL) | 62 (≈ 15 µg/mL) | 125 (≈ 30.2 µg/mL) | 125 (≈ 30.2 µg/mL) | 250 (≈ 60.3 µg/mL) | 32 (≈ 7.72 µg/mL) | 250 (≈ 60.3 µg/mL) | 500 (≈ 121 µg/mL) |  |
| NC(=S)c1ccc(CSc2nc3ccccc3s2)cc1 | > 158 | >39.5 | 8 (≈ 2.53 µg/mL) | 8 (≈ 2.53 µg/mL) | 8 (≈ 2.53 µg/mL) | 16 (≈ 5.06 µg/mL) | 32 (≈ 10.1 µg/mL) | 4 (≈ 1.27 µg/mL) | 8 (≈ 2.53 µg/mL) | 4 (≈ 1.27 µg/mL) | 4 (≈ 1.27 µg/mL) | 8 (≈ 2.53 µg/mL) |  |
| NC(=S)c1cccc(CSc2nc3ccccc3o2)c1 | 71.9 | 9 |  |  |  |  |  | 8 (≈ 2.4 µg/mL) |  |  | 8 (≈ 2.4 µg/mL) | 16 (≈ 4.81 µg/mL) | MIC (Mycobacterium kansasii [17]): 32 µM (≈ 9.61 µg/mL); MIC (Mycobacterium avium [18]): 62 µM (≈ 18.6 µg/mL); MIC (Mycobacterium kansasii [19]): 32 µM (≈ 9.61 µg/mL); MIC (Mycobacterium kansasii [14]): 8 µM (≈ 2.4 µg/mL); MIC (Mycobacterium kansasii [15]): 32 µM (≈ 9.61 µg/mL); MIC (Mycobacterium avium [20]): 62 µM (≈ 18.6 µg/mL); MIC (Mycobacterium kansasii [16]): 32 µM (≈ 9.61 µg/mL) |
| N#Cc1ccc(CSc2nc3ccccc3o2)cc1 |  |  | > 32 | 32 (≈ 8.52 µg/mL) | 32 (≈ 8.52 µg/mL) | 62 (≈ 16.5 µg/mL) | 62 (≈ 16.5 µg/mL) | 32 (≈ 8.52 µg/mL) | > 32 | 16 (≈ 4.26 µg/mL) | > 62 | > 62 |  |
| N#Cc1ccc(CSc2nc3ccccc3s2)cc1 |  |  | > 500 | 32 (≈ 9.04 µg/mL) | 250 (≈ 70.6 µg/mL) | 32 (≈ 9.04 µg/mL) | > 32 | 125 (≈ 35.3 µg/mL) | 32 (≈ 9.04 µg/mL) | 16 (≈ 4.52 µg/mL) | 62 (≈ 17.5 µg/mL) | 62 (≈ 17.5 µg/mL) |  |
